From BindingDB's records for doi:10.1021/jm0300835 (Duke University, 2003)

Key:
[1] = biological target: T1, M-phase inducer phosphatase 2 (Homo sapiens, UniProt P30305); assay: Inhibitory concentration of compound against mutant E478Q of Cell division cycle 25B was determined
T1 sequence (P30305 whole entry): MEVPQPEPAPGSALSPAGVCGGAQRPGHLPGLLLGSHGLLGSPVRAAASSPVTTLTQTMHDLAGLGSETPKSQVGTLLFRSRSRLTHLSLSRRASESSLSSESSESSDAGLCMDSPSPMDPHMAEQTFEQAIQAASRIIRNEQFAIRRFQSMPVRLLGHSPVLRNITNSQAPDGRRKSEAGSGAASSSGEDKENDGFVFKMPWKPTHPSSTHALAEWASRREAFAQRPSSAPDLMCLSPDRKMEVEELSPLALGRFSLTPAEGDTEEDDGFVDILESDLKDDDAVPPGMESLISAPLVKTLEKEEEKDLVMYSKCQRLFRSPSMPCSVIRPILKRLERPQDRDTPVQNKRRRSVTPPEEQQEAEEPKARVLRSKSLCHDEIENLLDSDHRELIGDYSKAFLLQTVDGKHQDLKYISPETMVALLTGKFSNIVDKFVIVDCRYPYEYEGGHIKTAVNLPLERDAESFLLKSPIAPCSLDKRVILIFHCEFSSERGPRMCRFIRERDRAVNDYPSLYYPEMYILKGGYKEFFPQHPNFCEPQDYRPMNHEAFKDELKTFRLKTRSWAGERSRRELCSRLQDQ
Summary of the method: (§1)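 Cdc25B catalytic-domain point mutants, a truncated form and wild type were assayed with 3-O-methylfluorescein phosphate as substrate, monitored at 477 nm under initial velocity conditions. Values are the mean of two separate determinations.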

[2] = biological target: T1, M-phase inducer phosphatase 2; assay: Inhibitory concentration of compound against mutant E474Q of Cell division cycle 25B was determined; summary of the method: as §1
[3] = biological target: T2, M-phase inducer phosphatase 3 (Homo sapiens, UniProt P30307); assay: Eight point inhibitory concentration against […] was determined
T2 sequence (P30307 whole entry): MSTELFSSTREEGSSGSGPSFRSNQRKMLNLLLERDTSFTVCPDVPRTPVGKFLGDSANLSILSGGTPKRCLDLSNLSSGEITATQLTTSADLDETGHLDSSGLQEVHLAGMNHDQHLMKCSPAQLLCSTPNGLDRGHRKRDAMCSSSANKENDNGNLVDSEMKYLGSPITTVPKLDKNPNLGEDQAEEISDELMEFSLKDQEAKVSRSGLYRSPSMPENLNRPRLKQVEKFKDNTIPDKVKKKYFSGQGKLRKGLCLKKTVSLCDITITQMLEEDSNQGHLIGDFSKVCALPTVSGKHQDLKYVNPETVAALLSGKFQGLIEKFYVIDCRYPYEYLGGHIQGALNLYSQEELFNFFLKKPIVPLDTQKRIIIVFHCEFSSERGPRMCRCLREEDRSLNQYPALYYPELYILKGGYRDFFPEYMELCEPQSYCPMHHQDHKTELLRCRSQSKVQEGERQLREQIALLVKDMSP
Summary of the method: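 Phosphatase activity measured with 3-O-methylfluorescein phosphate at 50 μM (~5 × Km), product formation followed at 477 nm by UV-vis under initial velocity conditions (2–5% turnover) in time-dependent assays. Eight inhibitor concentrations were used, and IC50 was obtained by fitting to a dose–response equation.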

[4] = biological target: T1, M-phase inducer phosphatase 2; assay: Inhibitory concentration of compound against mutant M531A of Cell division cycle 25B was determined; summary of the method: as §1
[5] = biological target: T1, M-phase inducer phosphatase 2; assay: Inhibitory concentration of compound against mutant F475A of Cell division cycle 25B was determined; summary of the method: as §1
[6] = biological target: T1, M-phase inducer phosphatase 2; assay: Inhibitory concentration of compound against mutant WT of Cdc25B phosphatase was determined
Summary of the method: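 Cdc25B catalytic domain constructs (wild-type, site-directed point mutants, truncated); activity with 3-O-methylfluorescein phosphate at 50 μM (~5 × Km), product read at 477 nm by UV-vis under initial velocity (2–5% turnover); eight inhibitor concentrations, IC50 fitted; values are mean of two determinations.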

[7] = biological target: T1, M-phase inducer phosphatase 2; assay: Inhibitory concentration of compound against Cdc25B phosphatase was determined using CDK2-p-TpY/Cyclin A as a substrate
Summary of the method: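 Cdc25B IC50 with Cdk2-pTpY/CycA protein substrate at 300 nM; eight inhibitor concentrations; time-dependent assays; 1 mg/mL BSA carrier added only after TCA quench, not during reaction.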

[8] = biological target: T1, M-phase inducer phosphatase 2; assay: Eight point inhibitory concentration against Cell division cycle 25B was determined
Summary of the method: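 Cdc25B activity read by UV-vis at 477 nm as product formed from 3-O-methylfluorescein phosphate (mFP) at 50 μM (~5 × Km), time-dependent, initial-velocity conditions (2–5% turnover); eight inhibitor concentrations, IC50 fitted to eq 1. Each reaction compared with a simultaneous no-inhibitor control; selected compounds run in duplicate.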

IC50 [1] [µM] | IC50 [2] [µM] | IC50 [3] [µM] | IC50 [4] [µM] | IC50 [5] [µM] | IC50 [6] [µM] | IC50 [7] [µM] | IC50 [8] [µM] | Compound
6.5 | > 50 | 15 | 6.5 | > 50 | – | – | – | CC(C)=CCc1cccc2c(C3C(=O)C(=O)CC(=O)C3=O)c[nH]c12 [2,5-Dihydroxy-3-[7-(3-methyl-but-2-enyl)-1H-indol-3-yl]-[1,4]benzoquinone]
– | – | – | – | – | 18 | > 50 | 18 | O=C1CC(=O)C(=O)C(c2c[nH]c3ccccc23)C1=O [2,5-Dihydroxy-3-(1H-indol-3-yl)-[1,4]benzoquinone]
